Measured values from ChEMBL document CHEMBL1141811, “Remangilones A-C, new cytotoxic triterpenes from Physena madagascariensis” (J Nat Prod, 1999).
Activity calls are given as the source filed them. The rule behind the calls is not given here.

How the values were obtained:
MDA-MB-435 [1] = assay: Induction of apoptosis in human MDA-MB-435 cells assessed as change in nuclear morphology at 50 nM by fluorescence microscopy; assay type: functional, cell-based
Summary of the method: (§1)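 MDA-MB-435 cells plated in DFCI-1 medium at (3-5) × 10^4 cells/35-mm dish and attached 24 h (37 °C, 6.5% CO2). Treated 48 h, then attached cells were examined by fluorescence microscopy for nuclear shrinkage and chromatin condensation or fragmentation. 50 nM paclitaxel served as positive control.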

[2] = Cytotoxicity against human 70N cells by SRB assay; assay type: cell-based
Summary of the method: (§2)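 Cells washed in PBS, resuspended in DFCI-1 medium and seeded in triplicate at 4000/0.2 mL/well. After 24 h attachment (37 °C, 6.5% CO2), cells got 0.1–40.0 μM compound (DMSO below 0.2% final; DMSO controls) for 48 h. Cells were then PBS-washed and SRB-stained, and dye was redissolved in 10 mM Tris·HCl and read at 550 nm. IC50 taken as 50% reduction of relative cell number.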

MDA-MB-435 [3] = assay: Cytotoxicity against human MDA-MB-435 cells by SRB assay; assay type: functional, cell-based; summary of the method: as §2
MDA-MB-435 [4] = assay: Induction of apoptosis in human MDA-MB-435 cells assessed as change in nuclear morphology at 2.3 uM by fluorescence microscopy; assay type: functional, cell-based; summary of the method: as §1
MDA-MB-231 [5] = assay: Cytotoxicity against human MDA-MB-231 cells assessed as change from polarized to spherical cellular morphology by SRB assay; assay type: functional, cell-based
MDA-MB-435 [6] = assay: Cytotoxicity against human MDA-MB-435 cells at 2.3 uM treated for 24 hrs and subsequently cultured in drug-free medium for 96 hrs by SRB assay; assay type: functional, cell-based
Summary of the method: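 MDA-MB-435 cells in DFCI-1 medium, seeded in triplicate at 4000/well and attached 24 h at 37 °C. Exposed to 2.3 μM compound for 24 h at 37 °C, then cultured in drug-free DFCI-1 medium for 96 h. Viability read by SRB staining with absorbance at 550 nm.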

MDA-MB-231 [7] = assay: Cytotoxicity against human MDA-MB-231 cells by SRB assay; assay type: functional, cell-based; summary of the method: as §2
MDA-MB-435 [8] = assay: Cytotoxicity against human MDA-MB-435 cells assessed as change from polarized to spherical cellular morphology by SRB assay; assay type: functional, cell-based

Structure (SMILES) | Activity (MDA-MB-435 [1]) | IC50 [2] | IC50 (MDA-MB-435 [3]) | Activity (MDA-MB-435 [4]) | Activity (MDA-MB-231 [5]) | Activity (MDA-MB-435 [6]) | IC50 (MDA-MB-231 [7]) | Activity (MDA-MB-435 [8])
CC(=O)O[C@H]1C(=O)[C@@]2(C)[C@H]([C@H](OC(=O)c3ccccc3)[C@]3(O)C[C@H](OC(=O)[C@H](O)[C@@H](NC(=O)c4ccccc4)c4ccccc4)C(C)=C1C3(C)C)[C@]1(OC(C)=O)CO[C@@H]1C[C@@H]2O | Active |  |  |  |  |  |  | 
CC1=C2CC[C@]3(C)[C@H](CC=C4[C@@H]5CC(C)(C)CC[C@@H]5C(=O)[C@H](O)[C@]43C)[C@@]2(C)C=C(O)C1=O [REMANGILONE A] |  | 40.5 µM | 8.5 µM | Active | Active | Active | 6.6 µM | Active
